Source: PubChem BioAssay
Most compounds without a hit are left out; they make up all but 3.1% or so of the library.
HSF1 inh – HSF1 inhibition | NIH3T3-HGL HSE-luciferase, MG132-induced, luminescence 8 h; hits give low values | activity change, negative = inhibition, % at 7.5 µM (by protocol) | 0.77% of 300,000 active;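 active = more than half of replicate wells show activity change below -50%, luminescence cut by over half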;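 note: luciferase reports HSF-1 transcriptional activity via heat shock element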
HSF1 activator – increases HSF-1 driven luciferase reporter signal. NIH3T3-HGL HSF-1 luciferase reporter, MG132, 8 h; 100% = twice DMSO control signal. activation, % at 9 µM. 1.7% of 300,000 active;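 active = mean replicate activation of at least 50% with a set share of replicates each reaching 50%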
HKDC1 inhibitor – HKDC1 (human) hexokinase inhibition; recombinant HKDC1, G6PDH/diaphorase resazurin coupled fluorescence; inhibition, % at 20 µM; 0.16% of 340,000 active;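 active = inhibition above about 35% when tested at 20 µM, limit read from the data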
Target sequence (Q2TB90 whole entry, looked up): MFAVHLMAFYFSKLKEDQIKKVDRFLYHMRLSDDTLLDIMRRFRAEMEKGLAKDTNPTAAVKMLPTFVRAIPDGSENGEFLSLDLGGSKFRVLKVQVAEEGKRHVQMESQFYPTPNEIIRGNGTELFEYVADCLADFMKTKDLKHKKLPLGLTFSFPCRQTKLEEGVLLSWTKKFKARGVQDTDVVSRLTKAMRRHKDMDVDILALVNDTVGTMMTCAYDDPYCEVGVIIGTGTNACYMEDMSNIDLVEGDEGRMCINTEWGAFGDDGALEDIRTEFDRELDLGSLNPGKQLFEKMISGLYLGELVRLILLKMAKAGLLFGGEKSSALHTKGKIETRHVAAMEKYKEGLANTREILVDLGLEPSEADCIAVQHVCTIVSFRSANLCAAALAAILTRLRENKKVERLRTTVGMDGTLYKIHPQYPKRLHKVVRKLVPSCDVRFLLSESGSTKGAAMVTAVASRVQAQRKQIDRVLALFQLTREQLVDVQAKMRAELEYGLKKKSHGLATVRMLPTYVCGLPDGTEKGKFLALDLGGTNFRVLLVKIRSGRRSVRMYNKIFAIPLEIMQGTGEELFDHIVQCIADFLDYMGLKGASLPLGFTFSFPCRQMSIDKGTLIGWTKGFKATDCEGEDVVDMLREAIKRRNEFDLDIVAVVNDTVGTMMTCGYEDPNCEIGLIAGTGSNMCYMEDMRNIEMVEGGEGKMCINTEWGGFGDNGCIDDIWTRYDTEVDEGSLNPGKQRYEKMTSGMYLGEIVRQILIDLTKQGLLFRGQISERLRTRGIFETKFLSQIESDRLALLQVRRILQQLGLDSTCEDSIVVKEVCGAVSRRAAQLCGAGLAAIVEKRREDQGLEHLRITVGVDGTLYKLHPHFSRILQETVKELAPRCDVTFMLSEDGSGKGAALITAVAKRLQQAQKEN
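Incubation: 90 min at room temperature in dark / Material: recombinant HKDC1 (HK5) hexokinase enzyme, produced in-house / Quantity: enzyme 5 µg/mL final / Compound: one dose of 20 µM, 1% DMSO / Reagent: glucose and ATP substrates / Buffer or medium: Tris pH 8.0 buffer with MgCl2, Tween-20, BSA, BME / Technique: resorufin fluorescence at 613 nm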
Hsp70 act – transcriptional activators of Hsp70. HeLa Hsp70 promoter luciferase reporter, luminescence; scaled: vehicle 0, proteasome-inhibitor control 100%. activation, % at 10 µM. 0.04% of 200,000 active;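 active = activation above the mean across all tested compounds plus 3 SD, cutoff set per campaign, cut at about 5.5% in these data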
HSP90 inh – HSP90 refolding inhibition in rabbit reticulocyte lysate; luciferase refolding luminescence, 3 h; inhibition, % at 5.6 µM; 0.91% of 290,000 active; AID 1789;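 active = inhibition above the screen-wide mean plus 3 SD, computed separately per campaign, cut at about 16% in these data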;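 note: inhibitors lower the luminescence because luciferase stays unfolded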
TbHK1 inh – T. brucei hexokinase 1 inhibition; recombinant TbHK1, G6PDH-coupled NADH A340; inhibition, % at 10 µM; 0.11% of 220,000 active;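 active = inhibition of 50% or more in the single-dose primary screen; inactive = inhibition below 50%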
Hits are given with their value; n = inactive; x = not tested or not shown.

SMILES	HSF1 inh	HSF1 activator	HKDC1 inhibitor	Hsp70 act	HSP90 inh	TbHK1 inh
COc1ccc(-n2nnnc2S(=O)(=O)Cc2ccc(C(=O)O)cc2)cc1	n	94	n	n	n	n
CC1CC(=O)N(CC(=O)NCc2ccco2)c2ccccc2S1 (centres undefined)	n	61	n	n	n	n
Cc1nn(C)c(C)c1NC(=O)Nc1ccc(Cl)c(Cl)c1	n	n	n	n	n	n
COc1ccc(N2CCN(c3ccc4nnc(CCC(=O)Nc5ccc(C)cc5)n4n3)CC2)cc1	n	n	n	x	n	x
Cc1ccccc1-n1nnnc1SCC(=O)NCC1(N2CCOCC2)CCCCC1	x	x	n	x	x	x
O=C(NN1C(=O)C2C(C1=O)C1C=CC2C12CC2)c1ccc(Cl)cc1 (centres undefined)	n	65	n	x	n	n
Cn1c(O)c(/C=N/Nc2ccccc2)c(=O)n(C)c1=O	n	n	n	n	16	n
Cc1cc(NC(=O)CSc2nc(CCC3CCCC3)nc3ccccc23)no1	n	59	n	n	n	n
Cc1ccc(NC(=O)c2c(Cl)n(C)c3ccccc23)cc1	n	72	n	n	n	n
O=C(O)c1ccccc1OCC1CCCO1 (centres undefined)	n	n	n	x	n	x
O=S(=O)(c1ccc2c(c1)OCCCO2)N1CCNCC1	n	n	n	n	n	n
Cc1ccc(N(C(=O)c2snc(C(N)=O)c2N)C(C(=O)NCc2ccccc2)c2ccncc2)c(C)c1 (centres undefined)	n	n	n	x	n	x
Cc1nc(NC(C)C)c2cnn(CCc3ccccc3)c2n1	n	54	n	n	n	n
CC(=O)Nc1c(Br)cc2c(c1Br)C(=O)c1ccccc1-2	x	x	n	x	x	x
COc1cccc(-n2cnc3sc(-c4ccccc4)cc3c2=O)c1	n	54	n	x	x	x
CC1CC(C)CN(C(=O)C(Cc2ccccc2)NC(=O)c2ccccc2)C1 (centres undefined)	n	n	n	x	x	x
Cc1ccc(NC(=O)Nc2ccc(Cl)cn2)cc1	n	77	n	n	n	n
O=C(Nc1ccccc1N1CCCCC1)C1CCN(C(=O)c2ccc(Cl)cc2)CC1	-67	n	n	x	x	x
Cc1ccc(NC(=O)c2ccc(OC(=O)COc3ccc(Cl)cc3C)cc2)cc1	n	59	n	n	n	n
COc1ccccc1N(CC(O)CN1CCC(C)CC1)S(=O)(=O)c1ccccc1 (centres undefined)	n	56.7	n	x	n	x
CCCCN1C(=O)/C(=C/C=C2\Oc3ccccc3N2CC)SC1=S	n	n	n	n	n	n
COc1ccc(OC)c(NC2c3ccccc3C(=O)N2Cc2ccc3c(c2)OCO3)c1 (centres undefined)	n	51	n	n	n	n
O=c1[nH]c2ccccc2n2cnnc12	-83	n	n	n	n	n
CCOc1cc(N2CCOCC2)c(OCC)cc1NC(=O)CCS(=O)(=O)c1ccc(Cl)cc1	n	75	n	n	n	n
CCCCn1c(N)c(N(CCOC)C(=O)COC(=O)/C=C/c2ccc(Br)cc2)c(=O)[nH]c1=O	n	n	n	x	n	x
SMILES	HSF1 inh	HSF1 activator	HKDC1 inhibitor	Hsp70 act	HSP90 inh	TbHK1 inh
CC1(C)Cc2nc3[nH]c(=S)n(-c4ccccc4)c(=O)c3cc2CO1	-62	n	n	n	n	n
Cc1ccc(NC(=O)C2=C(c3ccccc3)S(=O)(=O)CCS2(=O)=O)cc1	-75	n	n	n	n	n
COc1cccc(NC(=O)CSc2nc3ccccc3nc2N2CCOCC2)c1	n	n	n	x	n	x
CCCCC(=O)Nc1cccc(NC(=O)c2cccc(Br)c2)c1	-62	n	n	n	n	n
COc1cccc(S(=O)(=O)N2CCN(Cc3ccc4c(c3)OCO4)CC2)c1	n	n	n	x	n	x
O=C(NCc1cccnc1)c1c[nH]c2cc3c(cc2c1=O)OCCO3	n	n	n	n	16	n
CCN(C(=O)c1cc2c(=O)[nH]c3ccc(C)cc3c2s1)c1ccc(F)cc1	-75.5	n	n	x	n	n
COc1ccc(S(=O)(=O)N(C)c2ccc(C(=O)Nc3c(C)n(C)n(-c4ccccc4)c3=O)cc2)cc1	n	n	n	x	n	x
CCn1cc(CN2CCC(n3nccc3NC(=O)CCc3ccccc3)CC2)cn1	n	n	n	x	n	x
CC(C)c1ccc(NC(=O)COc2ccc(F)cc2C(=O)c2cnn(-c3ccccc3)c2)cc1	n	60	n	n	n	n
Cc1cccc(NC(=O)COc2coc(CN3CCN(c4ccccc4)CC3)cc2=O)c1C	n	n	n	x	x	x
Cc1cc(-c2nc3ncccc3o2)ccc1NC(=S)NC(=O)C(C)C	n	52	n	n	n	n
O=C(O)/C=C/c1cnc2ccccc2n1	n	n	n	n	n	n
COc1ccccc1CNS(=O)(=O)c1cc2c3c(c1)CCN3C(=O)CC2	n	n	n	x	x	x
O=Cc1c(-c2ccc(Cl)cc2)oc2ccc(O)cc12	-55	n	n	x	x	x
O=C(CN1C(=O)NC2(CCCC2)C1=O)NCCN1C(=O)S/C(=C\c2ccccc2F)C1=O	n	55	n	x	x	x
O=C(NNC(=O)C1CCCC1)c1cc([N+](=O)[O-])cc([N+](=O)[O-])c1	x	x	n	x	x	x
COc1cccc2[nH]c3c(N4CCc5ccccc5C4)ncnc3c12	n	60	n	x	n	n
CCOC(=O)C1=NN(C(=O)Cc2ccccc2)C(O)(c2ccc(Cl)cc2)C1 (centres undefined)	n	n	n	n	n	n
CCc1ccccc1NC(=O)c1ccc(NS(C)(=O)=O)cc1	-56	n	n	n	n	n
ON=C(CCc1ccccc1)c1ccccc1	x	x	n	x	x	x
CC1([N+](=O)[O-])COC2(CCCCC2)OC1	x	x	n	x	x	x
O=C(Nc1nc(-c2ccc([N+](=O)[O-])cc2)cs1)c1c(F)cccc1F	n	n	n	n	n	n
Cc1cc(SCC(=O)N/N=C/c2ccc(O)c(O)c2)c(C)cc1Br	n	63	n	n	n	n
C(#Cc1ccccc1)CN1CCN(c2ccccn2)CC1	-72	n	n	n	n	n
SMILES	HSF1 inh	HSF1 activator	HKDC1 inhibitor	Hsp70 act	HSP90 inh	TbHK1 inh
O=C(Nc1ccc(N2CCOCC2)cc1N1CCOCC1)c1ncoc1-c1cccc(F)c1	n	n	n	x	n	x
Cc1ccc(-n2nc3c(=O)n(CCCC(=O)N4CCC(C)CC4)nc(C)c3c2C)cc1	n	n	n	x	n	x
C=CCn1c(=N)n(CC(=O)c2ccc(OC)cc2)c2ccccc21	n	n	n	x	n	n
Cc1ccc(N=c2c([N+](=O)[O-])nn(-c3ccc4c(c3)OCCO4)n2O)cc1F	-79	n	n	n	n	n
CC(=O)Nc1cccc(NC(=O)c2csc(C)c2)c1	n	n	n	x	n	x
O=C(Nc1cccc([N+](=O)[O-])c1)c1[nH]ncc1Cl	n	52.0	n	n	n	n
CCc1ccc(NC(=O)C2CCN(S(=O)(=O)c3ccc4[nH]c(=O)ccc4c3)CC2)cc1	n	n	n	x	n	x
c1ccc(-n2cc(CN3CCCC3)c(-c3ccc4c(c3)OCO4)n2)cc1	n	55.1	n	n	n	n
CC1=NNC(=O)C1C(c1ccccc1)C1C(=O)NN=C1C (centres undefined)	n	128	x	n	n	n
Cc1[nH]n(-c2ccccc2)c(=O)c1N=Nc1ccc(Cl)cc1	n	n	n	x	n	x
